Results from ChEMBL document CHEMBL1142695, “Discovery of functionally selective 7,8,9,10-tetrahydro-7,10-ethano-1,2,4-triazolo[3,4-a]phthalazines as GABA A receptor agonists at the alpha3 subunit” (J Med Chem, 2005).

Experiments:
Assay type in all cases: cell-based
[1] = biological target: T1, GABA-A receptor; alpha-1/beta-3/gamma-2 (Homo sapiens, UniProt P14867+P18507+P28472); test: Inhibition of [3H]Ro-151788 binding to recombinant human gamma-aminobutyric-acid A receptor alpha-1-beta-3-gamma-2 subtype expressed in L (tk-) cells
T1 sequence (P14867 whole entry): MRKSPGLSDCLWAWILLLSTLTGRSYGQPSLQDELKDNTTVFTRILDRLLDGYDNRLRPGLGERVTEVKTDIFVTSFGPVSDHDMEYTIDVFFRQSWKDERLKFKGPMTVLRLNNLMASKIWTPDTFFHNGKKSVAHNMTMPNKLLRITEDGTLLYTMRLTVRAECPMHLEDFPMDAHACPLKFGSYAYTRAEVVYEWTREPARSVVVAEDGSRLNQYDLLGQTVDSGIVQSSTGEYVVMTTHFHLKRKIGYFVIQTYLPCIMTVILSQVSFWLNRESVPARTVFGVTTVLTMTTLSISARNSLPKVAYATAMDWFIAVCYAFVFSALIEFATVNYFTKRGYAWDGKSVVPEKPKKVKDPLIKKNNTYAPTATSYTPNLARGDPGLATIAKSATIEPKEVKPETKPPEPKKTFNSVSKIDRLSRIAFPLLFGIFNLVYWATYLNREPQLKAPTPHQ
T1 sequence (P18507 whole entry): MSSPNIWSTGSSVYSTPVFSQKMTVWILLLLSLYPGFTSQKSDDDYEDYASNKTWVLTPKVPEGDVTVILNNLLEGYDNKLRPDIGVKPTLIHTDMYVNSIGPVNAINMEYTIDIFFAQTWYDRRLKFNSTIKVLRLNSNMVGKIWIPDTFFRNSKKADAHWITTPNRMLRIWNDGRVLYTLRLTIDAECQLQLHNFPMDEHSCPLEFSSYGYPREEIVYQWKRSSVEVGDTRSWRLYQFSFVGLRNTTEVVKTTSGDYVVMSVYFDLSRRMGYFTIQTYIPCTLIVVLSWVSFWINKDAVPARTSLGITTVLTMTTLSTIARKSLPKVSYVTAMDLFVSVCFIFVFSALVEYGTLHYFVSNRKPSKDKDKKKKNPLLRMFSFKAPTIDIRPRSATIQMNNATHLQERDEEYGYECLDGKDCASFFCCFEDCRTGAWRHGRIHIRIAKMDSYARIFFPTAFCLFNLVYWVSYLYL
T1 sequence (P28472 whole entry): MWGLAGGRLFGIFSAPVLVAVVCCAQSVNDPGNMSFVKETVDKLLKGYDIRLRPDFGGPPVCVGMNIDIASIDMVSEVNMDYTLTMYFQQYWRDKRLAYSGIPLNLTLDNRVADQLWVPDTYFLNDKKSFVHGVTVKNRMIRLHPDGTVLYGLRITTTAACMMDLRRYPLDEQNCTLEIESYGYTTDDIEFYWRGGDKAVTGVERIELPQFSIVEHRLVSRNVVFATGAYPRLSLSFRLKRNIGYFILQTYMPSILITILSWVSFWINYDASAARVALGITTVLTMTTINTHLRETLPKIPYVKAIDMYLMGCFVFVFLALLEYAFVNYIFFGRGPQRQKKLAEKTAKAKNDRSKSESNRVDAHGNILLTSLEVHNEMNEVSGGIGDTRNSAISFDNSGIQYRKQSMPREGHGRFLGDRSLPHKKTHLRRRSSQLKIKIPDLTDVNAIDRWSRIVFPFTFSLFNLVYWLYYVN

[2] = biological target: GABA-A receptor; alpha-3/beta-3/gamma-2 (Homo sapiens) (UniProt P18507+P28472+P34903); test: Efficacy was measured as modulation of the current in response to GABA at hGABA alpha-3-beta-3-gamma-2 receptor expressed in Xenopus oocytes; settings: Oocyte
In short: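 Two-electrode voltage clamp on Xenopus oocytes expressing each receptor combination. […] Value is percent increase or decrease of the EC20 GABA current.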

[3] = biological target: T2, GABA-A receptor; alpha-3/beta-3/gamma-2 (Homo sapiens, UniProt P18507+P28472+P34903); test: Inhibition of [3H]Ro-151788 binding to recombinant human gamma-aminobutyric-acid A receptor alpha-3-beta-3-gamma-2 subtype expressed in L (tk-) cells
T2 sequence (P18507 whole entry): T1 sequence (P18507 whole entry)
T2 sequence (P28472 whole entry): T1 sequence (P28472 whole entry)
T2 sequence (P34903 whole entry): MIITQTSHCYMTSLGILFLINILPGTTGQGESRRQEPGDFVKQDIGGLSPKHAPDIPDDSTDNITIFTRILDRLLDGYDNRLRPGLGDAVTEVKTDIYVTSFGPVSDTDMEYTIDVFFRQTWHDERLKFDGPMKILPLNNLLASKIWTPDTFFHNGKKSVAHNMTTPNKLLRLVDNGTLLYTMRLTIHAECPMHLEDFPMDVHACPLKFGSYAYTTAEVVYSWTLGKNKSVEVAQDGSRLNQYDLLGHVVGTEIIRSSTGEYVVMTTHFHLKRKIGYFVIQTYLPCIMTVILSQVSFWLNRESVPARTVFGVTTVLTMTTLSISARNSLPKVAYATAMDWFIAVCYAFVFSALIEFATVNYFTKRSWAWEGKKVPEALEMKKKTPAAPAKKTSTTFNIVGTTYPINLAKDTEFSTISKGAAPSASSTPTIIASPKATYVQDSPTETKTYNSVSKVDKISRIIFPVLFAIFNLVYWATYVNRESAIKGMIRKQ

[4] = biological target: T3, GABA-A receptor; alpha-2/beta-3/gamma-2 (Homo sapiens, UniProt P18507+P28472+P47869); test: Inhibition of [3H]Ro-151788 binding to recombinant human gamma-aminobutyric acid A receptor alpha-2-beta-3-gamma-2 subtype expressed in L (tk-) cells
T3 sequence (P18507 whole entry): T1 sequence (P18507 whole entry)
T3 sequence (P28472 whole entry): T1 sequence (P28472 whole entry)
T3 sequence (P47869 whole entry): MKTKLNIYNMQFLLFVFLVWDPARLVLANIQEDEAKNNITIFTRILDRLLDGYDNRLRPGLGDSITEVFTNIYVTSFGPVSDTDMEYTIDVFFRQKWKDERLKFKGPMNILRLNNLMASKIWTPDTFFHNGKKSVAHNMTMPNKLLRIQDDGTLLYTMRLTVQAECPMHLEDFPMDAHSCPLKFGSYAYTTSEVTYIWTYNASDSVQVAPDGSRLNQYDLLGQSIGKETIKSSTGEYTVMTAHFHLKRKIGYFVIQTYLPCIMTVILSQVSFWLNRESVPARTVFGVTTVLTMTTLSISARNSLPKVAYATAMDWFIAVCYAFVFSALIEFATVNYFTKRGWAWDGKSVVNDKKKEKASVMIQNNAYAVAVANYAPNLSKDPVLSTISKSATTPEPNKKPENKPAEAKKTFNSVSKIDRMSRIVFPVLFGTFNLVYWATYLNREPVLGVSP

[5] = biological target: T4, GABA-A receptor; alpha-5/beta-3/gamma-2 (Homo sapiens, UniProt P18507+P28472+P31644); test: Inhibition of [3H]Ro-151788 binding to recombinant human gamma-aminobutyric-acid A receptor alpha-5-beta-3-gamma-2 subtype expressed in L (tk-) cells
T4 sequence (P18507 whole entry): T1 sequence (P18507 whole entry)
T4 sequence (P28472 whole entry): T1 sequence (P28472 whole entry)
T4 sequence (P31644 whole entry): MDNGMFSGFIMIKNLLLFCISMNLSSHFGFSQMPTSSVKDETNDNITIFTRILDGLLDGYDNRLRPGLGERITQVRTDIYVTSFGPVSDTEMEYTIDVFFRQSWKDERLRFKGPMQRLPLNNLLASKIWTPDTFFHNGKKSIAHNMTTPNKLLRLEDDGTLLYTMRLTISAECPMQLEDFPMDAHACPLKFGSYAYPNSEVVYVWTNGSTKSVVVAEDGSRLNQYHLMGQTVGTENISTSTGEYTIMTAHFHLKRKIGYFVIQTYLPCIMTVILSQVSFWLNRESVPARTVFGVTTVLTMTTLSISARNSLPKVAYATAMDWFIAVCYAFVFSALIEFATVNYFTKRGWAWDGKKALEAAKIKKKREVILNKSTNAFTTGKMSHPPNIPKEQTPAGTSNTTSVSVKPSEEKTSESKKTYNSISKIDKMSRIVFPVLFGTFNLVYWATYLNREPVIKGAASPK

Structure (SMILES)	Ki [1]	Efficacy [2]	Ki [3]	Ki [4]	Ki [5]
OCCCOc1nn2c(-c3ccccc3)nnc2c2c1C1CCC2CC1	650 nM	–	170 nM	310 nM	42 nM
c1ccc(COc2nn3c(-c4ccncc4)nnc3c3c2C2CCC3CC2)nc1	> 1000 nM	–	150 nM	320 nM	20 nM
c1ccc(-c2nnc3c4c(c(COc5ccccn5)nn23)C2CCC4CC2)cc1	440 nM	–	120 nM	230 nM	58 nM
Cc1cccc(COc2nn3c(-c4ccccc4)nnc3c3c2C2CCC3CC2)n1	160 nM	–	20 nM	36 nM	2.6 nM
c1ccc(COc2nn3c(C4CC4)nnc3c3c2C2CCC3CC2)nc1	130 nM	–	18 nM	24 nM	1.8 nM
COC(=O)c1cccnc1COc1nn2c(-c3ccccc3)nnc2c2c1C1CCC2CC1	–	29%	7.1 nM	30 nM	2.5 nM
Cc1ccccc1-c1nnc2c3c(c(OCc4ccccn4)nn12)C1CCC3CC1	> 1000 nM	–	280 nM	280 nM	22 nM
c1ccc(-c2nnc3c4c(c(OCc5ncccc5OC5CCC5)nn23)C2CCC4CC2)cc1	32 nM	–	38 nM	43 nM	4.2 nM
c1ccc(-c2nnc3c4c(c(OCc5nc[nH]n5)nn23)C2CCC4CC2)cc1	–	49%	–	–	–
Cn1nnc(COc2nn3c(-c4ccccc4)nnc3c3c2C2CCC3CC2)n1	60 nM	–	37 nM	57 nM	6.5 nM
c1ccc(COc2nn3c(-c4ccccc4)nnc3c3c2C2CCC3CC2)cc1	> 1000 nM	–	> 1000 nM	> 1000 nM	110 nM
Cc1csc(COc2nn3c(-c4ccccc4)nnc3c3c2C2CCC3CC2)n1	140 nM	–	30 nM	40 nM	2.9 nM
c1ccc(-c2nnc3c4c(c(OCc5nnc[nH]5)nn23)C2CCC4CC2)cc1	43 nM	–	19 nM	25 nM	2.8 nM
Cc1cnc(COc2nn3c(-c4ccccc4)nnc3c3c2C2CCC3CC2)s1	100 nM	–	24 nM	28 nM	2 nM
Oc1cccnc1COc1nn2c(-c3ccccc3)nnc2c2c1C1CCC2CC1	270 nM	–	180 nM	470 nM	34 nM
c1ccc(-c2nnc3c4c(c(CNc5ccccn5)nn23)C2CCC4CC2)cc1	> 1000 nM	–	> 1000 nM	> 1000 nM	> 1000 nM
OCC1CCC(COc2nn3c(-c4ccccc4)nnc3c3c2C2CCC3CC2)CC1 (trans isomer)	150 nM	–	57 nM	77 nM	41 nM
CCO[n+]1ccccc1Oc1nn2c(-c3ccccc3)nnc2c2c1C1CCC2CC1	> 1000 nM	–	550 nM	390 nM	64 nM
Cn1nnnc1COc1nn2c(-c3ccccc3)nnc2c2c1C1CCC2CC1	78 nM	–	21 nM	59 nM	4.4 nM

Results, then the molecule that gave them:

Ki [1]	Efficacy [2]	Ki [3]	Ki [4]	Ki [5]	Structure (SMILES)
16 nM	27%	3 nM	6.5 nM	0.77 nM	c1ccc(-c2nnc3c4c(c(OCc5cnccn5)nn23)C2CCC4CC2)cc1
85 nM	28%	7.8 nM	15 nM	0.9 nM	Cc1c[nH]c(COc2nn3c(-c4ccccc4)nnc3c3c2C2CCC3CC2)n1
> 500 nM	–	> 500 nM	> 500 nM	> 500 nM	c1ccc(-c2nnc3c4c(c(OCc5cccs5)nn23)C2CCC4CC2)cc1
82 nM	–	26 nM	34 nM	3.9 nM	c1ccc(-c2nnc3c4c(c(OCc5cnc6ccccc6n5)nn23)C2CCC4CC2)cc1
220 nM	–	89 nM	160 nM	10 nM	CN(C)C(=O)COc1nn2c(-c3ccccc3)nnc2c2c1C1CCC2CC1
140 nM	–	66 nM	110 nM	16 nM	Cc1nc(COc2nn3c(-c4ccccc4)nnc3c3c2C2CCC3CC2)no1
> 500 nM	–	> 500 nM	> 500 nM	> 500 nM	FC(F)(F)Oc1ccc(COc2nn3c(-c4ccccc4)nnc3c3c2C2CCC3CC2)cc1
28 nM	–	6.1 nM	16 nM	0.54 nM	Fc1ccccc1-c1nnc2c3c(c(OCc4ccccn4)nn12)C1CCC3CC1
> 1000 nM	–	> 1000 nM	> 1000 nM	88 nM	OCC1CCC(COc2nn3c(-c4ccccc4)nnc3c3c2C2CCC3CC2)CC1 (stereo in doubt)
480 nM	–	200 nM	270 nM	44 nM	c1ccc(-c2nnc3c4c(c(OCCc5ccccn5)nn23)C2CCC4CC2)cc1
75 nM	–	240 nM	190 nM	30 nM	Cc1cccc(CCCOc2nn3c(-c4ccccc4)nnc3c3c2C2CCC3CC2)n1
